S100A4 inh HTS – inhibitors of S100A4-myosin IIA peptide binding, primary screen, biochemical, fluorescence polarization, TAMRA-MyoIIA peptide. hit rate 0.14% among 360,000. inhibition, % at 10.7 µM. Protein S100-A4 (Homo sapiens), P26447;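 active means mean inhibition of at least 70% across replicates, with every replicate also reaching that level; inconclusive means mean inhibition reaches 70% but some replicates fall short; inactive means mean inhibition below 70%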
Target sequence (P26447 whole entry, looked up): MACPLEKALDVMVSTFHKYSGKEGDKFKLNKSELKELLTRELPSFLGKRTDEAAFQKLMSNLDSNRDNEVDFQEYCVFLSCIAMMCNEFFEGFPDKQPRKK
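Compound dosing: one dose per compound; test system: human S100A4 monomer with TAMRA-labelled myosin IIA peptide; probe or stimulus: TAMRA-labelled myosin IIA heavy-chain peptide probe, 5 nM; medium: HEPES buffer with Ca2+, pH 7.2; schedule: 5 min incubation before reading; benchmarks: neutral control DMSO, positive control TFP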
SIRT5 inh – SIRT5 desuccinylase inhibitors, primary screen, biochemical, fluorescence imaging, single point, set 5; NAD-dependent protein deacylase sirtuin-5, mitochondrial (Homo sapiens), Q9NXA8; Purified SirT5, succinyl-peptide AMC, trypsin-coupled fluorescence; inhibition, % at 15 µM; hit rate 1.1% among 330,000; in the data active means inhibition above about 15%; inconclusive means no clear call, values can overlap the other calls
Target sequence (Q9NXA8 whole entry, looked up): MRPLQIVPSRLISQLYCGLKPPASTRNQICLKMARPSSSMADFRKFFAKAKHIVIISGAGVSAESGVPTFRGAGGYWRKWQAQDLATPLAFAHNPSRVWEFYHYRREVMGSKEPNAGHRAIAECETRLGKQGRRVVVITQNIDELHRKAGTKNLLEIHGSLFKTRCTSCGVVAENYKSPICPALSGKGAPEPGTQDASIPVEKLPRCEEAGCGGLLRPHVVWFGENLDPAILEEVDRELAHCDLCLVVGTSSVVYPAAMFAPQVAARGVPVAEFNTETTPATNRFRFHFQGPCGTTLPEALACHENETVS
CFTR F508del cor – F508del CFTR correction, initial screen, CFBE line, single point | CFBE cells, YFP halide quenching; stimulated with forskolin plus potentiator P3; % fluorescence drop versus neutral controls | activity (quench increase), % at 7.58 µM | hit rate 0.36% among 350,000 | AID 720511, 2013;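 active means mean added fluorescence quench of at least 8% versus neutral control, with both replicates also reaching 8%; inconclusive means only one of the mean or replicate conditions met; inactive means mean below 8% and not both replicates reaching 8%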;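 further: cells transiently co-express mutant CFTR-F508del with the halide-sensitive YFP; corrector assay measuring rescue of mutant channel to the surface after 24 h compound exposure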
ERAP1 inh – human ERAP1 aminopeptidase inhibitors, primary screen, biochemical, single point, plate reader; AID 652197, 2013; Endoplasmic reticulum aminopeptidase 1 (Homo sapiens), Q9NZ08; inhibition, % at 10.7 µM; recombinant ERAP1, Leu-AMC fluorescence, 60 min; hit rate 0.15% among 340,000;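 active means mean replicate inhibition of at least 30%, or all replicates individually reaching that 30% level; inactive means mean below 30% and not every replicate reaching it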
Ecoli rRNA inh – reduced GFP signal of wild-type E. coli, primary screen, bacterial rRNA inhibitor project, GFP/RFP fluorescence, OD600, single point; hit rate 1.6% among 350,000; E. coli WT GFP vs humanized-ribosome RFP mutants, 24 h; stronger effect = lower value; DMSO median 0, no signal -100; AID 720706, 2013; GFP signal change (wild-type ribosome), % (no concentration beside the values);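 active means significant combined selectivity score with lowered wild-type GFP, culture density cut under 30%, mutant RFP and density less affected; inactive means any of these conditions unmet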
AID977621 – growth inhibition of wild-type GFP E. coli, dose response, H69 mutant RFP, cherry-pick. shares compounds with Ecoli rRNA inh. E. coli wild-type GFP strain growth, fluorescence, 24 h. activity change, negative = inhibition at 50 µM. 1,900 tested, under 10 active. AID 977621, 2014;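 active means Wild-type ribosome reporter drop at least double the humanized mutant ribosome reporter drop, growth loss under a set limit; inconclusive means no clear call, values can overlap the other calls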;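 further: wild-type GFP and H69 mutant RFP strains grown together 50/50 in each well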
AID977628 – E. coli growth inhibition, wild-type GFP versus h24 humanized RFP strain, dose response, h24 mutant RFP vs wild-type GFP, cherry-pick. AID 977628, 2014. E. coli WT GFP strain growth, fluorescence, 24 h. 1,900 tested, under 10 active. activity change, negative = inhibition at 50 µM. shares compounds with Ecoli rRNA inh;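 active means compound lowering the normal-ribosome reporter at least twice as much as the humanized-ribosome reporter, growth loss under a set limit; inconclusive means no clear call, values can overlap the other calls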;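 further: wild-type GFP and h24 humanized RFP strains co-cultured 1 to 1 per well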
Large screens that a line does not name were inactive (follow-up assays come after a bar, where shown). In the library only some 3.1% were active in any assay of this set; here they are far more common.

O=C(O)c1ccc(/C=C2/SC(=S)N(Cc3ccccc3)C2=O)cc1	none
COc1ccc(CN2C(=O)CSCC2(C)C(=O)NCc2ccccc2)cc1 (stereo unspecified)	none (no result: ERAP1 inh)
O=C(CCNc1cccc(Cl)c1)c1cccs1	Ecoli rRNA inh -20 | AID977621 inactive | AID977628 inactive
C[C@H]1CN([C@@H](C)CO)C(=O)c2cc(NC(=O)C3CCCCC3)ccc2O[C@@H]1CN(C)S(=O)(=O)c1ccc(F)cc1	none
CCCc1nc2cc(C)c(Br)c(C)n2c1CC1CCCCC1	Ecoli rRNA inh -20 (no result: ERAP1 inh) | AID977628 inactive
Cc1cccc(-c2ccc([C@@H]3[C@@H](CO)N4CCCCN(S(=O)(=O)c5ccccc5C)C[C@@H]34)cc2)c1	none | AID977621 inactive | AID977628 inactive
CCOc1ccccc1NC(=O)c1cccc2ccccc12	none
COc1ccc(-c2nc3ccccc3s2)cc1	none (no result: CFTR F508del cor)
Cc1cccc(-c2ccc([C@@H]3[C@@H](CO)N4CCCCN(S(=O)(=O)c5ccccc5C)C[C@H]34)cc2)c1	none | AID977621 inactive | AID977628 inactive
COc1cccc(N2CCN(C(=O)c3c(C)nn(-c4ccccc4)c3C)CC2)c1	none
Cc1noc(C)c1NC(=O)N(C)C[C@H]1Oc2ccc(NS(=O)(=O)c3cn(C)cn3)cc2CC(=O)N([C@H](C)CO)C[C@@H]1C	none
C[C@H](CO)N1C[C@H](C)[C@H](CN(C)S(=O)(=O)c2cccc(F)c2)Oc2cc(C#CCN(C)C)ccc2S1(=O)=O	none
CC(C)CCn1c(N)c(S(=O)(=O)c2cccs2)c2nc3ccccc3nc21	none
CCOc1ccc2oc(C(=O)NC3CCN(Cc4ccccc4)CC3)c(C)c2c1	Ecoli rRNA inh -23 | AID977621 inactive
NC(=O)c1ccccc1OCCOc1ccc(Br)cc1	Ecoli rRNA inh -26 | AID977621 inactive | AID977628 inactive
O=C(O)c1cc(=O)c2ccccc2[nH]1	none (no result: SIRT5 inh, Ecoli rRNA inh)
COc1ccc(CNC(=O)c2cc3c(s2)CN(Cc2ccccc2)C3)cc1	Ecoli rRNA inh -22 | AID977621 inactive
CCN(CC)S(=O)(=O)c1cc(NC(=O)C(C)N2CCN(Cc3ccc4c(c3)OCO4)CC2)ccc1C (stereo unspecified)	Ecoli rRNA inh -21 | AID977621 inconclusive
C[C@H]1CN([C@@H](C)CO)C(=O)c2cccc(NC(=O)C3CCOCC3)c2O[C@@H]1CN(C)Cc1ccc(C(=O)O)cc1	none
O=C(CSc1nnc(-c2ccccc2F)n1C1CC1)Nc1cccnc1Cl	Ecoli rRNA inh -16 (no result: SIRT5 inh, CFTR F508del cor) | AID977621 inactive | AID977628 inactive
CN(C)CCNc1ncnc2c1sc1nc(N3CCCC3)c3c(c12)CC(C)(C)OC3	Ecoli rRNA inh -21 | AID977628 inactive
COCc1c(C#N)c(NCCc2ccc(F)cc2)nc(C)c1[N+](=O)[O-]	Ecoli rRNA inh -17 (no result: CFTR F508del cor) | AID977621 inactive | AID977628 inactive
O=C(C[C@H]1CC[C@H](NC(=O)CN2CCOCC2)[C@H](CO)O1)NCCc1ccccc1	none
CN(C)CCCN(C(=O)c1ccc2c(c1)CCCC2)c1nc2ccc(Cl)cc2s1	none (no result: SIRT5 inh, CFTR F508del cor)
COc1ccc(NC(=O)Nc2cccc3c2O[C@H](CN(C)S(=O)(=O)c2ccc(Cl)cc2)[C@H](C)CN([C@H](C)CO)C3=O)cc1	none | AID977621 inactive | AID977628 inconclusive
Cc1ccc(CNC(=O)COC(=O)c2cc(=O)[nH]c3ccccc23)cc1	none
CC(=O)c1ccccc1OCCOCCOCCOc1ccccc1C(C)=O	Ecoli rRNA inh -22 | AID977621 inactive | AID977628 inconclusive
N#CCCN(Cc1cccs1)C(=O)c1ccc(Cl)cc1	none (no result: SIRT5 inh, ERAP1 inh)
O=C(NCc1ccccc1Cl)c1ccc2c(c1)SC1=NS(=O)(=O)CCN12	Ecoli rRNA inh -20 (no result: ERAP1 inh) | AID977621 inactive | AID977628 inactive
O=C1c2ccccc2NC(c2cccc(F)c2)N1Cc1ccco1 (stereo unspecified)	Ecoli rRNA inh -33 | AID977621 inactive | AID977628 inactive
COc1ccc(C(=O)Nc2c(O)ccc3ccccc23)cc1	none (no result: SIRT5 inh, ERAP1 inh)
CC1(C)CC(=O)C=C(c2ccc(COC(=O)/C=C/c3ccccc3)cc2)C1=O	none
CCN(Cc1cnn(C)c1)C(=O)c1cc(COc2ccc3c(c2)CCCC3)on1	none
C[C@H](CO)N1C[C@H](C)[C@@H](CN(C)CC2CCCCC2)OCCCC[C@H](C)Oc2ccc(NS(=O)(=O)c3ccc(Cl)cc3)cc2C1=O	none (no result: S100A4 inh HTS, SIRT5 inh, ERAP1 inh)
COc1ccc(Nc2nc(C(=O)N(CCO)Cc3ccccc3)cs2)cc1	none
O=C(O)c1cc2ccc3ccccc3c2[nH]1	Ecoli rRNA inh -26 | AID977621 inactive
CCOc1ccccc1NC(=O)c1cc(SC)ccc1Cl	Ecoli rRNA inh -30 | AID977621 inactive | AID977628 inactive
CNC(=O)C[C@H]1CC[C@@H]2[C@@H](COc3ccc(NC(=O)Nc4ccc(F)c(F)c4)cc3C(=O)N2C)O1	Ecoli rRNA inh -20 | AID977628 inconclusive
Cc1cccc(-c2ccc([C@H]3[C@H]4CN(S(=O)(=O)c5ccccc5C)CCCCN4[C@H]3CO)cc2)c1	none | AID977621 inactive | AID977628 inconclusive
C[C@@H]1CN([C@H](C)CO)C(=O)c2cccc(NC(=O)Nc3ccccc3)c2O[C@@H]1CN(C)Cc1ccc(C(=O)Nc2ccccc2N)cc1	none
CCOC(=O)C(=O)NNc1ccc(Cl)cc1	none
CC(=O)c1ccc(Sc2ccccc2N)c([N+](=O)[O-])c1	Ecoli rRNA inh -16 (no result: SIRT5 inh, ERAP1 inh) | AID977628 inactive
Clc1cccc(Cl)c1CN1CCN(c2ncccn2)CC1	none
COC(=O)C[C@@H]1C[C@@H]2c3cc(NC(=O)CC4CC4)ccc3O[C@@H]2[C@@H](CO)O1	none
C[C@@H]1CCCCO[C@@H](CN(C)S(=O)(=O)c2ccc(F)cc2)[C@H](C)CN([C@@H](C)CO)C(=O)c2cc(NC(=O)Nc3ccc(C(F)(F)F)cc3)ccc2O1	none
C[C@@H]1CN([C@H](C)CO)C(=O)c2cccc(NC(=O)c3ccncc3)c2O[C@@H]1CN(C)S(=O)(=O)c1ccc(Cl)cc1	Ecoli rRNA inh -23 | AID977628 inconclusive

Screens as filed in PubChem BioAssay.
